Like-named read-outs stand apart in the source and are kept apart here. Non-standard residues stand in square brackets, D forms with d. No end group written: not given here. pT = C[C@@H](OP(=O)(O)O)[C@H](N)C(=O)O
How the values were obtained:
[1] = target: T1, truncated wild-type LRRK2 (aa 970–2527) (Homo sapiens, UniProt Q5S007); format: biochemical; conditions: for KA (ATP): t-WT
[2] = target: T2, LRRK2 mutant t-G2019S (aa 970–2527) (Homo sapiens, UniProt Q5S007, G2019S); format: biochemical; conditions: for KA (ATP): t-G2019S
[3] = tested on: t-wt LRRK2 (GTPase activity); experiment: Radiometric TLC assay of LRRK2-catalyzed GTP hydrolysis; format: biochemical, human; conditions: pH 7.4, room temperature, Michaelis-Menten fit
In short: (§1)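 Baculovirus-expressed truncated LRRK2 (aa 970–2527), wild-type or G2019S. Run in triplicate, 20 min at room temperature, quenched with 20 mM EDTA. GDP resolved by PEI-cellulose TLC (0.5 M KH2PO4, pH 3.4) and scintillation-counted. Initial velocities versus [GTP] fitted to Michaelis-Menten.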

[4] = tested on: mutant t-G2019S (GTPase activity); experiment: as above; format: biochemical, human
In short: as §1

truncated LRRK2 proteins = experiment: Effect of GTP or GDP on kinase activity; format: biochemical, human; conditions: in vitro
t-wt LRRK2 = t-wt LRRK2 (Homo sapiens, UniProt Q5S007); format: biochemical; conditions: t-wt LRRK2 treated with NEM
[5] = target: T1, truncated wild-type LRRK2 (aa 970–2527); experiment: TR-FRET assay of PLK-peptide phosphorylation; format: biochemical
In short: (§2)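 Baculovirus-expressed truncated LRRK2 (aa 970–2527). ATP varied at several fixed PLK-peptide levels. Started with 4 nM enzyme; duplicate wells, RT, 4 h. Stopped with 10 mM EDTA; 2 nM Eu-anti-phospho-PLK added for 2 h; TR-FRET read. Initial velocities fitted by nonlinear least squares to two-substrate rate equations.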

[6] = target: T2, LRRK2 mutant t-G2019S (aa 970–2527); experiment: TR-FRET assay of PLK-peptide phosphorylation, initial velocity and inhibition; format: biochemical
In short: as §2

[7] = target: Truncated LRRK2 mutant G2019S (aa 970–2527) (human) (UniProt Q5S007); experiment: enzyme inhibition kinetics
[8] = target: Truncated wild-type LRRK2 (aa 970–2527) (human, UniProt Q5S007 970-2527); experiment: enzyme inhibition kinetics
Sequence of Truncated wild-type LRRK2 (aa 970–2527) (Q5S007 970-2527): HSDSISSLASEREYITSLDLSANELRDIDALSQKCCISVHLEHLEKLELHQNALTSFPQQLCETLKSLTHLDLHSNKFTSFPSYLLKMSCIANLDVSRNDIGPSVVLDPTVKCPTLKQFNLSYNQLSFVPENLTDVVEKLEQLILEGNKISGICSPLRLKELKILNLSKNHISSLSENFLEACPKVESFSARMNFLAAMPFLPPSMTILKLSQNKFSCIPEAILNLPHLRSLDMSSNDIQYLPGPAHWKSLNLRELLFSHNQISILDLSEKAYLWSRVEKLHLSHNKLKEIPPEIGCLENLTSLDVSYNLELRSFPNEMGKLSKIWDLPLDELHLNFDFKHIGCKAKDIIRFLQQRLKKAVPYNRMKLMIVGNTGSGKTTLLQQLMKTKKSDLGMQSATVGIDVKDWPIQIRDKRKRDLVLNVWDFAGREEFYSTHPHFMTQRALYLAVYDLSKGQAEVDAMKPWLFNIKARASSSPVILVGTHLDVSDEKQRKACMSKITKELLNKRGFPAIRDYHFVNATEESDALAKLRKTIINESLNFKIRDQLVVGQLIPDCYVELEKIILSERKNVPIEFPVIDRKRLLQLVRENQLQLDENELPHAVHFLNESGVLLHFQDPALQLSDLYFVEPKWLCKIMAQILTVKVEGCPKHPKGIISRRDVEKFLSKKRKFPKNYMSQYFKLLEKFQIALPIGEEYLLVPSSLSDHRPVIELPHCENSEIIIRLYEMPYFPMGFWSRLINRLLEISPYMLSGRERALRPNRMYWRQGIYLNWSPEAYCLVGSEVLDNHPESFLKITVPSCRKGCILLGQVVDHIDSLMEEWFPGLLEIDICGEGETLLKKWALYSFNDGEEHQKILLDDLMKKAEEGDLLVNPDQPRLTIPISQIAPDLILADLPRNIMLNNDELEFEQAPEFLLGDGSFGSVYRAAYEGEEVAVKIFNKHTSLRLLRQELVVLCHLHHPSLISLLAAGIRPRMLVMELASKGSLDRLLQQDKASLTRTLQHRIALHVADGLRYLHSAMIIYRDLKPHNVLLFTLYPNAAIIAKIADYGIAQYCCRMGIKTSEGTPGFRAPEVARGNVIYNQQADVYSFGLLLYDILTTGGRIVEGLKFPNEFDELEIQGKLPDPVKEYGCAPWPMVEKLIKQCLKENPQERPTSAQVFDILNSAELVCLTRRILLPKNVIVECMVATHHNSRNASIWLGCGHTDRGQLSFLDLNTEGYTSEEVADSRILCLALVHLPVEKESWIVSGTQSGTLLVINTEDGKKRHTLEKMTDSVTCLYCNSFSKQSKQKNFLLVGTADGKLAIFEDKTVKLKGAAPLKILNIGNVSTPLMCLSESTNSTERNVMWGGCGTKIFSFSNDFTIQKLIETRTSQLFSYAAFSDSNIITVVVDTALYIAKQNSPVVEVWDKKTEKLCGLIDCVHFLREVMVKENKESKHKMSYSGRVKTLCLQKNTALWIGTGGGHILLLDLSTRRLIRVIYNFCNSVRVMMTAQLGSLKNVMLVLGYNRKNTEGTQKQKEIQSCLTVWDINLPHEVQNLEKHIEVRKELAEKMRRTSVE

T2 sequence (Q5S007 970-2527 G2019S): as the sequence (Q5S007 970-2527) above, with G1050S counted along it
Sequence of Truncated LRRK2 mutant G2019S (aa 970–2527) (human) (Q5S007 970-2527 G2019S): as the sequence (Q5S007 970-2527) above, with G1050S counted along it
T1 sequence (Q5S007 970-2527): as the sequence (Q5S007 970-2527) above
Sequence of t-wt LRRK2 (Q5S007 970-2527): as above

RLGRDKYKTLRQIRQ [LRRKtide]
Kb [1]: 87 ± 11 µM | Kb [2]: 79 ± 11 µM

Nc1nc2c(ncn2[C@@H]2O[C@H](COP(=O)(O)OP(=O)(O)OP(=O)(O)O)[C@@H](O)[C@H]2O)c(=O)[nH]1 [GTP]
KGTP [3]: 0.7 ± 0.1 mM | kcat (GTP hydrolysis) ([3]; triplicate): 0.04 ± 0.004 s⁻¹ | decrease of GTPase activity by the mutation ([4]; t-G2019S versus t-wt): 20% | KGTP ([4]; t-G2019S, pH 7.4, room temperature, Michaelis-Menten fit): 0.4 ± 0.1 mM | kcat (GTP hydrolysis) ([4]; t-G2019S, pH 7.4, room temperature, Michaelis-Menten fit, triplicate): 0.03 ± 0.002 s⁻¹ | effect on kinase activity (truncated LRRK2 proteins): unable to detect any effect

CCN1C(=O)C=CC1=O [NEM, N-ethylmaleimide]
inhibition of LRRK2, dose-response (t-wt LRRK2): complete inhibition at high NEM concentration

RRRSLLE (Only the motif RRRSLLE is printed; The Ser is the phosphoaccept) [PLK-peptide]
Kb ([5]; read-out: KB (phosphoryl acceptor), t-WT, TR-FRET, averaged from two independent experiments): 0.43 ± 0.05 µM | Kb ([6]; read-out: KB (phosphoryl acceptor), TR-FRET, averaged from two independent experiments): 0.5 ± 0.2 µM

Nc1ncnc2c1ncn2[C@@H]1O[C@H](COP(=O)(O)OP(=O)(O)OP(=O)(O)O)[C@@H](O)[C@H]1O [ATP]
KA (ATP) ([1]; phosphoryl acceptor LRRKtide): 69 ± 6.6 µM | KA (ATP) ([1]; phosphoryl acceptor LRRKtide^S): 77 ± 19 µM | KA (ATP) ([2]; phosphoryl acceptor LRRKtide): 101 ± 16 µM | KA (ATP) ([2]; phosphoryl acceptor LRRKtide^S): 161 ± 38 µM | KA (ATP) ([5]; t-WT, phosphoryl acceptor PLK-peptide): 7.1 ± 0.7 µM | KA (ATP) ([6]; phosphoryl acceptor PLK-peptide): 10 ± 3.9 µM

Nc1nc2c(ncn2[C@@H]2O[C@H](COP(=O)(O)OP(=O)(O)O)[C@@H](O)[C@H]2O)c(=O)[nH]1 [GDP]
effect on kinase activity (truncated LRRK2 proteins): unable to detect any effect

LRRKtide^A (peptide)
Ki,e (variable substrate ATP, noncompetitive; LRRKtide^S phosphorylation) [7]: 800 µM | Ki,e (variable substrate ATP, noncompetitive; PLK-peptide phosphorylation) [7]: 800 µM | Ki,ea (variable substrate ATP, noncompetitive; LRRKtide^S phosphorylation) [7]: 500 µM | Ki,ea (variable substrate ATP, noncompetitive; PLK-peptide phosphorylation) [7]: 500 µM | Ki,ea (variable substrate LRRKtide^S, competitive) [7]: 500 µM | Ki,ea (variable substrate PLK-peptide, competitive) [7]: 500 µM

Nc1ncnc2c1ncn2[C@@H]1O[C@H](COP(=O)(O)OP(=O)(O)O)[C@@H](O)[C@H]1O [ADP]
inhibition mechanism ([2]; LRRKtide phosphorylation, variable substrate LRRKtide): noncompetitive

RRRSLLE [PLK-peptide]
tighter binding relative to LRRKtide ([5]; from differences in Km values): > 200 fold | α ([5]; t-WT, TR-FRET, interaction factor (eq 3)): 0.5 ± 0.1 | α ([6]; TR-FRET, interaction factor (eq 3)): 0.6 ± 0.3

RLGRDKYK[pT]LRQIRQ (not fully specified; printed as RLGRDKYK(PO4)TLRQIRQ) [PO4-LRRKtide]
binding result [8]: binds

Reference: publication PMC3205922 (Biochemistry, 2011)
